From ChEMBL document CHEMBL1149150, “Novel 3-oxa lipoxin A4 analogues with enhanced chemical and metabolic stability have anti-inflammatory activity in vivo” (J Med Chem, 2004)

Legend:
[1] = Area under curve after intravenous administration at 3 mg/kg; format: ADME, organism-based; set-up: dose 3 mg/kg, route intravenous; conditions: rat, in vivo
Method in brief: (§1)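 Rats, n = 3 per route, dosed by iv injection at 3 mg/kg or oral gavage at 5 mg/kg. Plasma analysed by LC/MS–MS with LXA₄ as internal standard on a C18 column (10–80% gradient over 2 min). For methyl ester dosing, the plasma acid formed by hydrolysis was the analyte quantified. Outputs: T1/2, clearance, AUCall, Cmax, Tmax, F.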

[2] = test system: Rattus norvegicus; experiment: Compound clearance in rats was measured after intravenous administration at 3 mg/kg; format: ADME, organism-based; set-up: dose 3 mg/kg, route intravenous; conditions: in vivo; method in brief: as §1
[3] = Half life period of compound was determined after peroral administration at 2 mg/kg; format: ADME, organism-based, Canis lupus familiaris; set-up: dose 2 mg/kg, route oral; conditions: dog, in vivo, po
Method in brief: (§2)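 Dogs dosed iv at 2 mg/kg or orally at 2 mg/kg. Plasma parameters derived were half-life, Cmax, Tmax and oral bioavailability (F).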

[4] = F value of compound in rats was determined after peroral administration; format: ADME, organism-based; conditions: rat, in vivo, po; method in brief: as §1
[5] = test system: Mus sp.; experiment: (§3) Inhibition of the edema formation by compound was determined in mice; format: functional, organism-based
Method in brief: (§4)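 Mice given ionophore on the ear with topical coapplication of compound at 100, 300 and 600 µg/cm², vehicle and ionophore controls alongside. Euthanized at 24 h. Ear weight taken as edema. Peroxidase (granulocytes) and elastase (neutrophils) activities measured in ear homogenates. N = 8–10 mice per group, mean ± SEM.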

[6] = Half life period of compound was determined at a dose of 3 mg/kg by intravenous administration; format: ADME, organism-based; set-up: dose 3 mg/kg, route intravenous; conditions: rat, in vivo; method in brief: as §1
[7] = Bioavailability of compound in dog was determined after peroral administration; format: ADME, organism-based, Canis lupus familiaris; conditions: in vivo, po; method in brief: as §2
[8] = Half life period of compound was determined after intravenous administration at 2 mg/kg; format: ADME, organism-based, Canis lupus familiaris; set-up: dose 2 mg/kg, route intravenous; conditions: dog, in vivo; method in brief: as §2
[9] = Half life period of compound was determined after peroral administration; format: ADME, organism-based; conditions: rat, in vivo, po; method in brief: as §1
[10] = Tmax was measured in rats after peroral administration at 5 mg/kg; format: ADME, organism-based; set-up: dose 5 mg/kg, route oral; conditions: rat, in vivo, po; method in brief: as §1
[11] = Oral bioavailability in rat; format: ADME, organism-based; conditions: in vivo; method in brief: as §1
[12] = test system: Mus musculus; experiment: as §3; format: functional, organism-based; method in brief: as §4
[13] = Bioavailability value of compound in rats was determined after peroral administration; format: ADME, organism-based; conditions: rat, in vivo, po; method in brief: as §1

Compound | AUC [1] | Cl [2] | half-life [3] | bioavailability [4] | ED50 [5] | half-life [6] | bioavailability [7] | half-life [8] | half-life [9] | Tmax [10] | bioavailability [11] | IC50 [12] | bioavailability [13]
O=C(O)COC[C@H](O)[C@H](O)/C=C/C=C/C#C/C=C/[C@H](O)COc1ccc(F)cc1 | 7000 ng·h/mL | 7 mL/min/kg | 3.2 h | 14% | < 300 µg/cm² | 2.3 h | 40% | 2.7 h | 2.2 h | 1.3 h |  |  | 
O=C(O)CCC[C@H](O)[C@H](O)/C=C/C=C/C#C/C=C/[C@@H](O)COc1ccc(F)cc1 | 900 ng·h/mL | 58 mL/min/kg |  |  |  | 0.1 h |  |  | 1.8 h | 0.5 h | 28% |  | 
O=C(O)COC[C@H](O)[C@H](O)/C=C/C=C/C=C/C=C/[C@H](O)COc1ccc(F)cc1 | 1000 ng·h/mL | 50 mL/min/kg |  |  |  | 1.3 h |  |  | 1.1 h | 0.5 h | 4% | < 300 ug cm**-2 | 
COC(=O)CCCC(O)C(O)/C=C/C=C/C=C/C=C/[C@H](O)COc1ccc(F)cc1 (single isomer, unassigned) | 1000 ng·h/mL | 51 mL/min/kg |  |  |  | 0.3 h |  |  | 0.5 h | 0.5 h | 12% |  | 
O=C(O)CCCC(O)C(O)/C=C/C=C/C=C/C=C/[C@H](O)COc1ccc(F)cc1 (single isomer, unassigned) | 1800 ng·h/mL | 28 mL/min/kg |  |  |  | 0.2 h |  |  | 1.1 h | 1 h |  |  | 13%
